TRPC4 block – inhibitors of mouse TRPC4 channel, primary screen, Fluo4 calcium, HEK293 TRPC4beta/mu-opioid cells; Short transient receptor potential channel 4 (Mus musculus), Q9QUQ5; DAMGO-evoked Fluo4 calcium flux; hits give low values; B-score at 10 µM; 300,000 tested, 0.39% active;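 active means B-score over 3 SD under the library average, no early fluorescence shift, positive overall ratio signal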
Target sequence (Q9QUQ5 whole entry, looked up): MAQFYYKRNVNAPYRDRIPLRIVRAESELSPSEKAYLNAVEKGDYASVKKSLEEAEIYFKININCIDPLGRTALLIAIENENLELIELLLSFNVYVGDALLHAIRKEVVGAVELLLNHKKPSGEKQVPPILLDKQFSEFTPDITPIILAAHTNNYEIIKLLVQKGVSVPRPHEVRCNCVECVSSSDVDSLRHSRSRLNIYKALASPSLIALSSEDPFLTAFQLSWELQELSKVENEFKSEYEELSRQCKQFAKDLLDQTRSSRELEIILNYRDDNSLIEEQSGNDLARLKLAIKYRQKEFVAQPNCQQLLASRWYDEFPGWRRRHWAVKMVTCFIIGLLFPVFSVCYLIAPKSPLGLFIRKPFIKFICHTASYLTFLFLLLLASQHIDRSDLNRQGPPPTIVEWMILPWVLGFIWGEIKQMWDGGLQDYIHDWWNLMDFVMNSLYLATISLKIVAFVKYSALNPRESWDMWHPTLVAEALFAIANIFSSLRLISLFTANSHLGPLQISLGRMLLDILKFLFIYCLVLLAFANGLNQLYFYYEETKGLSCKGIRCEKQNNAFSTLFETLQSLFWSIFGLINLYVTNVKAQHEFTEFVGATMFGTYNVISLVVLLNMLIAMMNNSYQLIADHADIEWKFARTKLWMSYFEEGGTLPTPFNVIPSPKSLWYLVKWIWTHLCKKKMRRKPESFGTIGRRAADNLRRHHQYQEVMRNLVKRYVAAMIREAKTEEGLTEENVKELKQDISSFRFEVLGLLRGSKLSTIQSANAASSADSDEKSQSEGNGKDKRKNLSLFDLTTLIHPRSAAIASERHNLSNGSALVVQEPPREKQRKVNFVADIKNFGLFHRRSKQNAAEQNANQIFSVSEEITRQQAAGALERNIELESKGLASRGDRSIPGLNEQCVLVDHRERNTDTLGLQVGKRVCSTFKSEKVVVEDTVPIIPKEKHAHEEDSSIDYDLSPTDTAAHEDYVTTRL
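Signal: kinetic Fluo4 fluorescence imaging of calcium influx. Material: stable TRPC4beta/mu-opioid receptor HEK293 cells. Probe or stimulus: DAMGO in two steps, submaximal then maximal.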
TRPC6 inh – mouse TRPC6 channel inhibitors, primary screen, cell-based, HEK293, membrane potential dye; Short transient receptor potential channel 6 (Mus musculus), Q61143; B-score at 10 µM; 310,000 tested, 1.1% active; ACh-evoked depolarization; hits give low values;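 active means B-score under library mean minus 3 SD, initial fluorescence not abnormally high, positive integrated signal ratio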;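 further: B-score derived from integrated fluorescence ratio over the kinetic read; more negative B-score means stronger inhibition of depolarization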
TRPC4 PAM – positive allosteric modulators of TRPC4, primary screen, cell-based, mouse TRPC4beta, HEK293 mu-opioid, Fluo-4 calcium. DAMGO EC20, Fluo-4 Ca2+ flux; hits give high values. B-score at 10 µM. 310,000 tested, 0.42% active;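 active means B-score of calcium response area above 5 SD of library B-scores, with initial fluorescence ratio within 5 SD of library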
TRPC6 act – mouse TRPC6 channel activators, primary screen, cell-based, HEK293, membrane potential dye; Short transient receptor potential channel 6 (Mus musculus), Q61143; HEK293-TRPC6 membrane potential dye fluorescence; hits give high values; B-score at 10 µM; 310,000 tested, 0.13% active;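 active means B-score of the integrated fluorescence ratio above library mean plus 3 SD, and starting fluorescence ratio within library mean plus 5 SD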;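 further: higher score means more depolarization so channel activation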
TRPC4 act – activators of mouse TRPC4 channel, primary screen, Fluo4 calcium, HEK293 TRPC4beta/mu-opioid cells; Short transient receptor potential channel 4 (Mus musculus), Q9QUQ5; Fluo4 calcium fluorescence; hits give high values; B-score at 10 µM; 310,000 tested, 0.49% active;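 active means B-score above 5 SD of library B-scores, and initial fluorescence ratio not above library mean plus 5 SD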;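 further: positive B-score marks a calcium rise read as TRPC4 activation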
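Material: TRPC4beta and mu-opioid receptor HEK293 stable cells | Incubation: 45 min room-temperature Fluo4 loading, 110 s read | Detection: Kinetic Fluo4 calcium fluorescence | Measure: Integrated baseline-normalised fluorescence ratio, converted to per-well B score | Benchmarks: Low control buffer alone, high control maximal DAMGO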
TRPC4 spec 2 – mouse TRPC4 off-target activity of TRPC6 inhibitors, second screen. shares compounds with TRPC6 inh. 920 tested, 42% active. HEK293 TRPC4/MOR, membrane potential dye fluorescence; channel activated by saturating DAMGO dose. AID 2776. inhibition, % at 10 µM;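 active means compounds whose fluorescence signal differed from control wells by over 3 SD, either direction, in both duplicate plates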
TRPC4 spec – mouse TRPC4 modulation by TRPC6 hits, confirmation, selectivity assay for TRPC6 inhibitor project, cell-based, HEK293 TRPC4/mu-opioid, membrane potential dye; shares compounds with TRPC6 inh; activity change, negative = inhibition, % at 10 µM; 920 tested, 61% active; membrane potential fluorescence;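 active means rise or fall in signal beyond 3 SD of buffer-only wells in both replicate plates, either sign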;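 further: integrated kinetic ratio of fluorescence range over baseline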
HEK293 MPD ctr 2-1 – nonspecific membrane potential effects, parental HEK293, confirmation, counter-screen for TRPC6 inhibitor project, cell-based, second counter screen. shares compounds with TRPC6 inh. parental HEK293 membrane potential dye fluorescence; maximal acetylcholine challenge after compound addition. signal change vs control, % at 10 µM. 920 tested, 31% active;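 active means membrane potential signal moving either way by over 3 SD of the maximum-effect control, in both duplicate plates, meaning non-specific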
HEK293 MPD ctr-1 – membrane potential modulation in parental HEK293, confirmation, counter-screen for TRPC6 inhibitor project, cell-based; shares compounds with TRPC6 inh; parental HEK293 membrane potential dye fluorescence; membrane potential signal change, % at 10 µM; 920 tested, 60% active; AID 2780, 2010;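 active means membrane potential signal shifting up or down by more than 3 SD of buffer-only wells, on both duplicate plates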
HEK293 MPD ctr-2 – parental HEK293 membrane potential modulation, confirmation, counter-screen for TRPC6 modulator project, cell-based; membrane potential signal change, % at 10 µM; membrane potential dye fluorescence; shares compounds with TRPC6 inh; 2,400 tested, 51% active; AID 488924, 2010;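 active means membrane potential signal moves up or down beyond 5 SD from buffer-only wells, on both duplicate plates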
HEK293 MPD ctr 2-2 – parental HEK293 nonspecific activity of TRPC6 modulators, second screen. AID 488926. inhibition, % at 10 µM. 2,400 tested, 14% active. shares compounds with TRPC6 inh. membrane potential dye fluorescence; after compound, maximal acetylcholine stimulation;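 active means membrane potential signal drops by more than 5 SD from the mean control signal, in both duplicate plates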
TRPC4 ctr mod – TRPC4 modulation by TRPC6 hit compounds, confirmation, selectivity assay for TRPC6 modulator project, cell-based, HEK293 TRPC4/mu-opioid, membrane potential dye, mouse | shares compounds with TRPC6 inh | 2,400 tested, 69% active | percent change from control (negative = decrease, positive = increase), % at 10 µM | membrane potential fluorescence;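 active means membrane potential signal moved up or down beyond 5 SD of buffer control wells, in both duplicate plates, actives on both sides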
TRPC4 ctr inh 2 – mouse TRPC4 off-target activity of TRPC6 modulators, second screen | shares compounds with TRPC6 inh | HEK293 TRPC4/mu-opioid, membrane potential dye fluorescence; stimulated with maximal-effect DAMGO | inhibition, % at 10 µM | 2,400 tested, 55% active | AID 488928;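 active means drop in membrane potential signal beyond 5 SD of the control wells in both duplicate plates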;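 further: TRPC4 counter screen for TRPC6 hits run under conditions tuned for TRPC6 not TRPC4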
TRPC6 inh conf – mouse TRPC6 channel inhibitors, confirmation, HEK293 cells, membrane potential dye, duplicate. ACh-evoked depolarization. shares compounds with TRPC6 inh. 3,300 tested, 43% active. inhibition, % at 10 µM;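 active means fluorescence ratio falls more than 5 SD below the full-stimulation control mean, in both duplicate runs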;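 further: integrated fluorescence ratio of peak minus minimum over baseline after agonist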
TRPC6 act confirm – mouse TRPC6 channel activators, confirmation, HEK293 cells, membrane potential dye, duplicate. activation, % at 10 µM. shares compounds with TRPC6 inh. HEK293-TRPC6 membrane potential dye fluorescence, FDSS. 2,800 tested, 11% active;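 active means ratio signal rise beyond 5 SD above unstimulated control wells' mean, seen in both duplicate runs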
Of the large screens only hits and unclear results are named; the others gave an inactive call (follow-up assays come after a bar, where shown). Only some compounds are listed: those with a hit (about 2.3% of all), similar ones and a draw of the others.

Cc1cccc(C)c1NC(=O)CN(C)C(=O)Cc1cccc(C(F)(F)F)c1	none
Cc1nnc(-c2ccccc2)c(=O)n1/N=C/c1c(O)ccc2ccccc12	TRPC6 inh -7.3 | TRPC4 spec 2 68% | TRPC4 spec 23% | HEK293 MPD ctr 2-1 -242% | HEK293 MPD ctr-1 8.7% | TRPC6 inh conf 80%
O=C(c1cccc(C(=O)N2CCN(c3ccccc3F)CC2)n1)N1CCN(c2ccccc2F)CC1	TRPC6 inh -10.4, TRPC6 act 12.3 | HEK293 MPD ctr-2 141.5% | HEK293 MPD ctr 2-2 inactive | TRPC4 ctr mod 29.0% | TRPC4 ctr inh 2 64.0% | TRPC6 inh conf 88.0% | TRPC6 act confirm 129.5%
CC(C)c1ccc(N2C(=O)CC(Sc3nc4ccccc4o3)C2=O)cc1 (stereo not given)	TRPC6 inh -7.4 | TRPC4 spec 2 inactive | TRPC4 spec inactive | HEK293 MPD ctr 2-1 inactive | HEK293 MPD ctr-1 inactive | TRPC6 inh conf inactive | TRPC6 act confirm inactive
Cc1c(OCC(=O)N(C)C)ccc2c3c(c(=O)oc12)CCCCC3	TRPC6 inh -11 | TRPC4 spec 2 inactive | TRPC4 spec inactive | HEK293 MPD ctr 2-1 inactive | HEK293 MPD ctr-1 -0.2% | TRPC6 inh conf inactive | TRPC6 act confirm inactive
Cn1c(SCC(=O)N2CCOCC2)nc2sc3c(c2c1=O)CCCC3	TRPC6 inh -8.78 | TRPC4 spec 2 inactive | TRPC4 spec inactive | HEK293 MPD ctr 2-1 inactive | HEK293 MPD ctr-1 inactive | TRPC6 inh conf inactive | TRPC6 act confirm inactive
Cn1c(CNc2nc3ccccc3n2CCN2CCCCC2)nc2ccccc21	TRPC6 inh -6.5 | HEK293 MPD ctr-2 inactive | HEK293 MPD ctr 2-2 inactive | TRPC4 ctr mod inactive | TRPC4 ctr inh 2 72% | TRPC6 inh conf 44% | TRPC6 act confirm inactive
CCN(Cc1ccccc1)S(=O)(=O)c1ccc(C(=O)N(CCCN(C)C)c2nc3cc4c(cc3s2)OCCO4)cc1	none
C=COCCNC(=S)N1CCOCCOCCN(C(=S)NCCOC=C)CCOCC1	TRPC6 inh -5 | HEK293 MPD ctr-2 inactive | HEK293 MPD ctr 2-2 inactive | TRPC4 ctr mod inactive | TRPC4 ctr inh 2 40% | TRPC6 inh conf inactive | TRPC6 act confirm inactive
CCC(C(=O)OC)n1cnc2c(nnn2-c2ccc(C)cc2)c1=O (stereo not given)	none
COc1cccc(C(=O)Nc2ccc3nc(N4CCOCC4)cc(C)c3c2)c1	TRPC6 inh -5.9 | HEK293 MPD ctr-2 -154% | HEK293 MPD ctr 2-2 inactive | TRPC4 ctr mod -26% | TRPC4 ctr inh 2 30% | TRPC6 inh conf inactive | TRPC6 act confirm inactive
COc1ccccc1C(=O)N1CCCC1(C#N)c1ccccc1 (stereo not given)	none
c1ccc(C[C@H]2CNCCN2CCCCC2CCCCC2)cc1	TRPC6 inh -6 | HEK293 MPD ctr-2 inactive | HEK293 MPD ctr 2-2 inactive | TRPC4 ctr mod inactive | TRPC4 ctr inh 2 48% | TRPC6 inh conf inactive | TRPC6 act confirm inactive
N#Cc1nc(-c2cccc3ccccc23)oc1NCCN1CCCCC1	TRPC6 inh -7.57 | TRPC4 spec 2 inactive | TRPC4 spec inactive | HEK293 MPD ctr 2-1 inactive | HEK293 MPD ctr-1 inactive | TRPC6 inh conf inactive | TRPC6 act confirm inactive
Cn1cc(/C=C(\NC(=O)c2ccccc2Cl)C(=O)NCCCn2ccnc2)c2ccccc21	none
CCCCN(CCCC)CCNC(=O)c1cn(CC)c2ccc(S(=O)(=O)N3CCCC3)cc2c1=O	TRPC6 inh -5 | HEK293 MPD ctr-2 inactive | HEK293 MPD ctr 2-2 inactive | TRPC4 ctr mod inactive | TRPC4 ctr inh 2 50% | TRPC6 inh conf inactive | TRPC6 act confirm inactive
Cc1c(CCOC(=O)CC23CC4CC(CC(C4)C2)C3)sc[n+]1Cc1ccccc1	TRPC4 block -6, TRPC6 inh -5.3 | HEK293 MPD ctr-2 inactive | HEK293 MPD ctr 2-2 inactive | TRPC4 ctr mod inactive | TRPC4 ctr inh 2 40% | TRPC6 inh conf 56% | TRPC6 act confirm inactive
COCCn1nnnc1C(c1cccc(OC)c1OC)N1CCN(C(=O)c2ccco2)CC1 (stereo not given)	none
CC(C)c1ccc(N2C(=O)CC(Sc3ncn[nH]3)C2=O)cc1 (stereo not given)	none
CCOc1ccccc1N1CCN(C/C=C/c2ccc(N(C)C)cc2)CC1	TRPC6 inh -6.5 | HEK293 MPD ctr-2 inactive | HEK293 MPD ctr 2-2 inactive | TRPC4 ctr mod inactive | TRPC4 ctr inh 2 66% | TRPC6 inh conf 50% | TRPC6 act confirm inactive

Screening data deposited in PubChem BioAssay by Johns Hopkins Ion Channel Center.
